Data on 5 compounds can be found in ChEMBL document CHEMBL1141410, “Eremophilane-type sesquiterpene derivatives from the roots of Ligularia lapathifolia” (J Nat Prod, 2007).

The term IC50 denotes the midpoint of a concentration-inhibition curve. The low end stands for higher potency, the high end for lower potency.

Some results are limits rather than exact numbers.

Assay type in all cases: cell-based
One test has as its system CCRF S-180. The experiment in a line: Cytotoxicity against mouse S180 cells after 48 hrs by MTT colorimetric assay. The following applies: CCRF S-180, 48 h. In outline: (§1)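 Cells maintained in RPMI-1640 with 10% heat-inactivated FBS, penicillin and streptomycin at 37 °C, 5% CO2; exponentially growing cells seeded at 1 × 10^5 cells/mL, treated after 24 h at 0.1–100 or 0.15–150 mg/L, six replicate wells per point. After 48 h, MTT added for 4 h at 37 °C, then 10% SDS–0.01 M HCl overnight; A570 read, cytotoxicity % versus untreated cells.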
(Tetrazolium dyes change colour on reduction, which living cells bring about.)

Test [1] can be described thus: Cytotoxicity against human MGC803 cells after 48 hrs by MTT colorimetric assay. As to conditions: MGC-803, 48 h. In outline: as §1
In the next test the test system is HepG2. Put plainly: Cytotoxicity against human HEPG2 cells after 48 hrs by MTT colorimetric assay. As to conditions: HepG2, 48 h. In outline:
as §1

For the compound `C/C=C(/C)C(=O)OC1CC[C@@H]2CC(=O)C(C(C)C(=O)OC)=C[C@]2(C)C1C(=O)OC` (stereo not given in full), the IC50 (in the test with CCRF S-180; in test [1]; in the test on HepG2) was over 100 µM each time.

As to `CO[C@]12C[C@H]3CCC=C4C(=O)O[C@@H](C1=C(C)C(=O)O2)[C@]43C`, the IC50 is 73.1 µM with CCRF S-180, over 100 µM in test [1] and 12.7 µM in the test with HepG2.

As to `CCO[C@]12C[C@H]3CCC=C4C(=O)O[C@@H](C1=C(C)C(=O)O2)[C@]43C`, the IC50 was determined as 36.6 µM in the test on CCRF S-180, 53.9 µM in test [1] and 40.5 µM in the test on HepG2.

For the compound `COC(=O)C1=CCC[C@@H]2CC(C(C)=O)=C[C@]12C`, the IC50 is 19.9 µM in the test with CCRF S-180, 35.4 µM in test [1] and 46.5 µM with HepG2.

Take `CC1=C2[C@@H]3OC(=O)C4=CCC[C@H](C[C@]2(O)OC1=O)[C@@]43C`: the IC50 (with CCRF S-180; in test [1]; with HepG2) was over 100 µM throughout.
